ChEMBL document CHEMBL4011627, “Hepatitis C Virus NS3/4A Protease Inhibitors Incorporating Flexible P2 Quinoxalines Target Drug Resistant Viral Variants” (J Med Chem, 2017)

What was measured:
[1] = Inhibition of HCV genotype 1a NS3/4A protease using Ac-DE-Dap(QXL 520)-EE-Abu-psi-[COO]AS-C(5-FAMsp)-NH2 as substrate preincubated for 1 hr followed by substrate addition; design: species or system Hepatitis C virus subtype 1a
Summary of the method: (§1)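 Protease domain at 2 nM preincubated 1 h at room temperature with inhibitor titrations (at least 12 concentrations) in 50 mM Tris, 5% glycerol, 10 mM DTT, 0.6 mM LDAO, 4% DMSO. Reaction started with fluorogenic substrate (200 nM final) and followed kinetically (ex 485/em 530 nm). Three independent data sets, fit globally to the Morrison equation for Ki.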

Hepatitis C virus [2] = assay: Antiviral activity against HCV genotype 1b Con1 harboring HCV genotype 1a H77 NS3 A156T mutant infected in human HuH7 cells assessed as inhibition of viral replication after 96 hrs by luciferase reporter gene assay; type: functional, cell-based, Hepacivirus hominis; conditions: genotype 1b Con1, Huh-7, 96 h
Hepatitis C virus [3] = assay: Antiviral activity against HCV genotype 1b Con1 harboring HCV genotype 1a H77 NS3 R155K mutant infected in human HuH7 cells assessed as inhibition of viral replication after 96 hrs by luciferase reporter gene assay; type: functional, cell-based, Hepacivirus hominis; conditions: genotype 1b Con1, Huh-7, 96 h
Hepatitis C virus [4] = assay: Antiviral activity against HCV genotype 1b Con1 harboring HCV genotype 1a H77 NS3 D168V mutant infected in human HuH7 cells assessed as inhibition of viral replication after 96 hrs by luciferase reporter gene assay; type: functional, cell-based, Hepacivirus hominis; conditions: genotype 1b Con1, Huh-7, 96 h
[5] = target: Hepatitis C virus serine protease, NS3/NS4A (Hepatitis C virus, UniProt A3EZI9+D2K2A8, D168A); assay: Inhibition of HCV genotype 1a NS3/4A protease D168A mutant using Ac-DE-Dap(QXL 520)-EE-Abu-psi-[COO]AS-C(5-FAMsp)-NH2 as substrate preincubated for 1 hr followed by substrate addition; design: species or system Hepatitis C virus subtype 1a
Summary of the method: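 NS3/4A protease domain at 2 nM pre-incubated 1 h at room temperature with increasing inhibitor (at least 12 concentrations) in 50 mM Tris, 5% glycerol, 10 mM DTT, 0.6 mM LDAO, 4% DMSO. Reaction started with FRET substrate (final 200 nM), monitored kinetically (ex 485/em 530 nm). Three independent data sets; global Morrison fit for Ki.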

Hepatitis C virus [6] = assay: Antiviral activity against HCV genotype 1b Con1 harboring HCV genotype 1a H77 NS3 D168A mutant infected in human HuH7 cells assessed as inhibition of viral replication after 96 hrs by luciferase reporter gene assay; type: functional, cell-based, Hepacivirus hominis; conditions: genotype 1b Con1, Huh-7, 96 h
Hepatitis C virus [7] = assay: Antiviral activity against HCV genotype 1b Con1 harboring HCV genotype 1a H77 NS3 infected in human HuH7 cells assessed as inhibition of viral replication after 96 hrs by luciferase reporter gene assay; type: functional, cell-based, Hepacivirus hominis; conditions: genotype 1b Con1, Huh-7, 96 h
[8] = Inhibition of HCV genotype 3a NS3/4A protease using Ac-DE-Dap(QXL520)-EE-Abu-psi-[COO]AS-C(5-FAMsp)-NH2 as substrate preincubated for 1 hr followed by substrate addition; design: species or system Hepatitis C virus subtype 3a; summary of the method: as §1

SMILES | Ki [1] [nM] | EC50 (Hepatitis C virus [2]) [nM] | EC50 (Hepatitis C virus [3]) [nM] | EC50 (Hepatitis C virus [4]) [nM] | Ki [5] [nM] | EC50 (Hepatitis C virus [6]) [nM] | EC50 (Hepatitis C virus [7]) [nM] | Ki [8] [nM]
CCc1nc2ccccc2nc1O[C@@H]1C[C@H]2C(=O)N[C@]3(C(=O)NS(=O)(=O)C4CC4)C[C@H]3/C=C\CCCCC[C@H](NC(=O)OC(C)(C)C)C(=O)N2C1 | 7.18 | 10.6 | 1.81 | 14 | 190 | 8.55 | 0.46 | 
COc1ccc2nc(C)c(O[C@@H]3C[C@H]4C(=O)N[C@]5(C(=O)NS(=O)(=O)C6(C)CC6)C[C@H]5/C=C\CCCCC[C@H](NC(=O)OC5CCCC5)C(=O)N4C3)nc2c1 | 1.13 | 3.99 | 1.09 |  | 36.3 | 2.16 | 0.13 | 121
COc1ccc2nc(Cl)c(O[C@@H]3C[C@H]4C(=O)N[C@]5(C(=O)NS(=O)(=O)C6(C)CC6)C[C@H]5/C=C\CCCCC[C@H](NC(=O)OC(C)(C)C)C(=O)N4C3)nc2c1 | 1.11 | 8.86 | 0.4 | 0.49 | 77.7 | 1.07 | 0.18 | 53.6
COc1ccc2nc(C(F)(F)F)c(O[C@@H]3C[C@H]4C(=O)N[C@]5(C(=O)NS(=O)(=O)C6(C)CC6)C[C@H]5/C=C\CCCCC[C@H](NC(=O)OC5CCCC5)C(=O)N4C3)nc2c1 | 8.14 | 75.9 | 6.9 | 11.4 | 110 | 8.46 | 4.04 | 433
COc1ccc2nc(C(F)(F)F)c(O[C@@H]3C[C@H]4C(=O)N[C@]5(C(=O)NS(=O)(=O)C6(C)CC6)C[C@H]5/C=C\CCCCC[C@H](NC(=O)OC(C)(C)C)C(=O)N4C3)nc2c1 | 5.77 | 20.5 | 2.3 | 8.31 | 118 | 8.64 | 1.52 | 231
COc1ccc2nc(C(F)(F)F)c(O[C@@H]3C[C@H]4C(=O)N[C@]5(C(=O)NS(=O)(=O)C6CC6)C[C@H]5/C=C\CCCCC[C@H](NC(=O)OC5CCCC5)C(=O)N4C3)nc2c1 | 7.55 | 117 | 7.97 | 24 | 115 | 15.1 | 4.86 | 757
COc1ccc2nc(C(C)C)c(O[C@@H]3C[C@H]4C(=O)N[C@]5(C(=O)NS(=O)(=O)C6(C)CC6)C[C@H]5/C=C\CCCCC[C@H](NC(=O)OC(C)(C)C)C(=O)N4C3)nc2c1 | 0.58 | 21.2 | 4.14 | 18.1 | 211 | 11.9 | 1.86 | 
COc1ccc2nc(Cl)c(O[C@@H]3C[C@H]4C(=O)N[C@]5(C(=O)NS(=O)(=O)C6(C)CC6)C[C@H]5/C=C\CCCCC[C@H](NC(=O)OC5CCCC5)C(=O)N4C3)nc2c1 | 0.44 | 4.32 | 0.56 | 1.09 | 25.7 | 0.97 | 0.15 | 61
COc1ccc2nc(C(C)C)c(O[C@@H]3C[C@H]4C(=O)N[C@]5(C(=O)NS(=O)(=O)C6CC6)C[C@H]5/C=C\CCCCC[C@H](NC(=O)OC(C)(C)C)C(=O)N4C3)nc2c1 | 4.27 | 25.7 | 5.02 | 23.7 | 239 | 15.3 | 1.43 | 
COc1ccc2nc(C)c(O[C@@H]3C[C@H]4C(=O)N[C@]5(C(=O)NS(=O)(=O)C6CC6)C[C@H]5/C=C\CCCCC[C@H](NC(=O)OC(C)(C)C)C(=O)N4C3)nc2c1 | 3.4 | 5.95 | 1.17 | 3.17 | 50.9 | 4.24 | 0.39 | 152
COc1ccc2nc(C(C)C)c(O[C@@H]3C[C@H]4C(=O)N[C@]5(C(=O)NS(=O)(=O)C6(C)CC6)C[C@H]5/C=C\CCCCC[C@H](NC(=O)OC5CCCC5)C(=O)N4C3)nc2c1 | 1.34 | 27.6 | 6.83 | 18.2 | 156 | 7.91 | 0.59 | 
COc1ccc2nc(C(F)(F)F)c(O[C@@H]3C[C@H]4C(=O)N[C@]5(C(=O)NS(=O)(=O)C6CC6)C[C@H]5/C=C\CCCCC[C@H](NC(=O)OC(C)(C)C)C(=O)N4C3)nc2c1 | 13.3 | 36.2 | 3.45 | 17.1 | 157 | 16.8 | 1.98 | 344
COc1ccc2nc(C)c(O[C@@H]3C[C@H]4C(=O)N[C@]5(C(=O)NS(=O)(=O)C6CC6)C[C@H]5/C=C\CCCCC[C@H](NC(=O)OC5CCCC5)C(=O)N4C3)nc2c1 | 0.93 | 2.88 | 0.89 | 4.32 | 31.9 | 2.63 | 0.11 | 147
COc1ccc2nc(C)c(O[C@@H]3C[C@H]4C(=O)N[C@]5(C(=O)NS(=O)(=O)C6(C)CC6)C[C@H]5/C=C\CCCCC[C@H](NC(=O)OC(C)(C)C)C(=O)N4C3)nc2c1 | 3.6 | 1.57 | 0.8 | 1.6 | 52 | 2.37 | 0.3 | 119
CCc1nc2ccc(OC)cc2nc1O[C@@H]1C[C@H]2C(=O)N[C@]3(C(=O)NS(=O)(=O)C4CC4)C[C@H]3/C=C\CCCCC[C@H](NC(=O)OC(C)(C)C)C(=O)N2C1 | 3.29 | 9.65 | 1.75 | 9.1 | 82.4 | 6.31 | 0.33 | 204
CCc1nc2ccc(OC)cc2nc1O[C@@H]1C[C@H]2C(=O)N[C@]3(C(=O)NS(=O)(=O)C4(C)CC4)C[C@H]3/C=C\CCCCC[C@H](NC(=O)OC(C)(C)C)C(=O)N2C1 | 1.82 | 4.52 | 1.8 | 6.42 | 55.2 | 4.97 | 0.43 | 171
COc1ccc2nc(C(C)C)c(O[C@@H]3C[C@H]4C(=O)N[C@]5(C(=O)NS(=O)(=O)C6CC6)C[C@H]5/C=C\CCCCC[C@H](NC(=O)OC5CCCC5)C(=O)N4C3)nc2c1 | 1.44 | 32.1 | 7.63 | 30.1 | 161 | 7.96 | 0.48 | 
CCc1nc2ccccc2nc1O[C@@H]1C[C@H]2C(=O)N[C@]3(C(=O)NS(=O)(=O)C4CC4)C[C@H]3/C=C\CCCCC[C@H](NC(=O)OC3CCCC3)C(=O)N2C1 | 1.99 | 24.6 | 4.28 | 19.3 | 107 | 7.5 | 0.24 | 
CCc1nc2ccc(OC)cc2nc1O[C@@H]1C[C@H]2C(=O)N[C@]3(C(=O)NS(=O)(=O)C4(C)CC4)C[C@H]3/C=C\CCCCC[C@H](NC(=O)OC3CCCC3)C(=O)N2C1 | 1.37 | 10.6 | 2.07 | 7.08 | 55.2 | 3.45 | 0.16 | 186
COc1ccc2nc(Cl)c(O[C@@H]3C[C@H]4C(=O)N[C@]5(C(=O)NS(=O)(=O)C6CC6)C[C@H]5/C=C\CCCCC[C@H](NC(=O)OC5CCCC5)C(=O)N4C3)nc2c1 | 0.49 | 3.55 | 0.59 | 1.55 | 30.6 | 1.32 | 0.15 | 85.6
CCc1nc2ccc(OC)cc2nc1O[C@@H]1C[C@H]2C(=O)N[C@]3(C(=O)NS(=O)(=O)C4CC4)C[C@H]3/C=C\CCCCC[C@H](NC(=O)OC3CCCC3)C(=O)N2C1 | 1.24 | 11.8 | 2.08 | 11.9 | 52.3 | 3.6 | 0.14 | 211
COc1ccc2nc(Cl)c(O[C@@H]3C[C@H]4C(=O)N[C@]5(C(=O)NS(=O)(=O)C6CC6)C[C@H]5/C=C\CCCCC[C@H](NC(=O)OC(C)(C)C)C(=O)N4C3)nc2c1 | 1.07 | 16.2 | 0.44 | 0.73 | 39.8 | 1.42 | 0.16 | 67.5
